Source: ChEMBL document CHEMBL1126572, “Synthesis and pharmacological activity of a series of dihydro-1H-pyrrolo[1,2-a]imidazole-2,5(3H,6H)-diones, a novel class of potent cognition enhancers” (J Med Chem, 1993)

What was measured:
Rattus norvegicus [1] = assay: Percent reversal of scopolamine-induced amnesia rat following 10 mg/kg i.p.; assay type: functional; details: route intraperitoneal
Procedure, shortened: (§1)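 Male Wistar rats, 200–220 g, acclimatised ≥1 week; one-trial step-through passive avoidance in two-compartment box with electrifiable grid floor. Scopolamine hydrobromide 0.66 mg/kg sc 60 min before learning, test compound or vehicle 30 min before scopolamine; 45 rats per experiment split into saline, scopolamine and treated groups. % amnesia reversal computed from group retention; Fisher's exact test versus scopolamine group.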

Rattus norvegicus [2] = assay: Percent reversal of scopolamine-induced amnesia rat following 1.0 mg/kg i.p.; assay type: functional; details: route intraperitoneal; procedure, shortened: as §1
Rattus norvegicus [3] = assay: Percent reversal of scopolamine-induced amnesia rat at 10 mg/kg po; assay type: functional; procedure, shortened: as §1
Rattus norvegicus [4] = assay: Percent reversal of scopolamine-induced amnesia rat at 0.1 mg/kg ip; assay type: functional; details: route intraperitoneal; procedure, shortened: as §1
Rattus norvegicus [5] = assay: Percent reversal of scopolamine-induced amnesia rat at 30 mg/kg po; assay type: functional; procedure, shortened: as §1
Rattus norvegicus [6] = assay: Percent reversal of scopolamine-induced amnesia rat at 0.3 mg/kg ip; assay type: functional; details: route intraperitoneal; procedure, shortened: as §1
Rattus norvegicus [7] = assay: Percent reversal of scopolamine-induced amnesia rat at 1.0 mg/kg po; assay type: functional; procedure, shortened: as §1
Rattus norvegicus [8] = assay: Tested for efficiency in responding in radial maze test in rat on the day before treatment at 1 mg/kg sc along with Scopolamine at 50 ug/kg sc; assay type: functional; details: route subcutaneous
Procedure, shortened: (§2)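 Male Wistar rats (2 months old, 250 g), food-restricted to 80-85% body weight, were trained daily in an eight-arm radial maze to criterion (≤9 choices on 3 consecutive days). Scopolamine was given sc 60 min before testing and the test drug sc in saline 90 min before. Treatments were ≥3 days apart with retraining. Efficiency was scored as 8/total choices × 100.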

Rattus norvegicus [9] = assay: Tested for running time in radial maze test in rat on the day after treatment at 1 mg/kg sc along with Scopolamine at 50 ug/kg sc; assay type: functional; details: route subcutaneous
Procedure, shortened: (§3)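 Eight-arm radial maze in male Wistar rats (2 months old, 250 g) held at 80-85% body weight and trained to ≤9 choices for 3 consecutive days. Scopolamine was given sc 60 min pre-test and the drug sc in isotonic saline 90 min pre-test. Position was video-tracked. Mean running time (s) was total task time divided by number of choices.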

Rattus norvegicus [10] = assay: Percent reversal of scopolamine-induced amnesia rat at 0.3 mg/kg po; assay type: functional; procedure, shortened: as §1
Rattus norvegicus [11] = assay: Tested for efficiency in responding in radial maze test in rat on the day of treatment at 1 mg/kg sc along with Scopolamine at 50 ug/kg sc; assay type: functional; details: route subcutaneous; procedure, shortened: as §2
Rattus norvegicus [12] = assay: Tested for efficiency in responding in radial maze test in rat on the day after treatment at 1 mg/kg sc along with Scopolamine at 50 ug/kg sc; assay type: functional; details: route subcutaneous
Rattus norvegicus [13] = assay: Tested for running time in radial maze test in rats on the day of treatment at 1 mg/kg sc along with Scopolamine at 50 ug/kg sc; assay type: functional; details: route subcutaneous
Procedure, shortened: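 Male Wistar rats (2 months, 250 g) food-restricted to 80–85% body weight, trained in eight-arm radial maze to criterion (≤9 choices, 3 consecutive days). Scopolamine 50 μg/kg sc 60 min and compound (saline, 2 mL/kg) 90 min before test; mean running time = total running time/total choices, video-tracked; compared with performance on days before and after treatment.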

Rattus norvegicus [14] = assay: Tested for running time in radial maze test in rat on the day before treatment at 1 mg/kg sc along with Scopolamine at 50 ug/kg sc; assay type: functional; details: route subcutaneous; procedure, shortened: as §3
Rattus norvegicus [15] = assay: Tested for running time in radial maze test in rat on the day of treatment at 1 mg/kg sc along with Scopolamine at 50 ug/kg sc; assay type: functional; details: route subcutaneous; procedure, shortened: as §3
[16] = Basicity was assessed from pKB; assay type: ADME

SMILES	Reversal (Rattus norvegicus [1])	Reversal (Rattus norvegicus [2])	Reversal (Rattus norvegicus [3])	Reversal (Rattus norvegicus [6])	Reversal (Rattus norvegicus [7])	further results
O=C1CCC2N1CC(=O)N2C(=O)OCc1ccccc1 (stereo not drawn)	12%	31%				
O=C1NC2CCC(=O)N2C1CO (stereo not drawn)		38%	42%	30%	0%	Reversal (Rattus norvegicus [4]): 3%; Reversal (Rattus norvegicus [5]): 0%
O=C1CN2C(=O)CCC2(C(=O)O)N1 (stereo not drawn)	53%	14%	33%		1%	
CC1C(=O)NC2CCC(=O)N21 (racemic)	38%	38%	33%		9%	
C[C@H]1C(=O)NC2CCC(=O)N21 (stereo partly drawn)	3%	52%		0%		
O=C1CN2C(=O)CCC2N1 (stereo not drawn) [DIMIRACETAM]	70%	68%	60%	16%	75%	Efficiency (Rattus norvegicus [8]): 96.3%; Time (Rattus norvegicus [9]): 19.6 s; Reversal (Rattus norvegicus [10]): 28%; Efficiency (Rattus norvegicus [11]): 75.6%; Efficiency (Rattus norvegicus [12]): 88.6%; Time (Rattus norvegicus [13]): 34.6 s; Reversal (Rattus norvegicus [5]): 40%; Time (Rattus norvegicus [14]): 16.6 s
CC1C(=O)NC2(C)CCC(=O)N12 (racemic)						Reversal (Rattus norvegicus [3]; 10 mg/kg): 42%; Reversal (Rattus norvegicus [1]; 10 mg/kg): 0%; Reversal (Rattus norvegicus [2]; 1 mg/kg): 38%; Reversal (Rattus norvegicus [6]; 0.3 mg/kg): 30%; Reversal (Rattus norvegicus [7]; 1 mg/kg): 17%
CC12CCC(=O)N1CC(=O)N2 (stereo not drawn)	46%	40%	0%	0%		Reversal (Rattus norvegicus [5]): 26%
NC(=O)CN1C(=O)CN2C(=O)CCC12 (stereo not drawn)	62%	49%	9%		0%	
NC(=O)C12CCC(=O)N1CC(=O)N2 (stereo not drawn)	38%	62%	0%	38%	0%	
CCOC(=O)CN1C(=O)CN2C(=O)CCC12 (stereo not drawn)	0%	3%				
CCN1C(=O)CN2C(=O)CCC12 (stereo not drawn)	0%	0%				
CN1[C@@H]2C[C@@H](OC(=O)[C@H](CO)c3ccccc3)C[C@H]1[C@@H]1O[C@@H]12 [SCOPOLAMINE]						Efficiency (Rattus norvegicus [8]): 87.3%; Time (Rattus norvegicus [9]): 19.6 s; Efficiency (Rattus norvegicus [11]): 63.9%; Efficiency (Rattus norvegicus [12]): 83.9%; Time (Rattus norvegicus [14]): 14.3 s; Time (Rattus norvegicus [15]): 34.6 s
CCOC(=O)C12CCC(=O)N1CC(=O)N2 (stereo not drawn)	62%	25%	0%		0%	
O=C1NC2CCC(=O)N2[C@H]1Cc1ccccc1 (stereo partly drawn)	0%	53%	0%	53%	42%	Reversal (Rattus norvegicus [4]): 0%; Reversal (Rattus norvegicus [10]): 0%; Reversal (Rattus norvegicus [5]): 7%
CC(=O)N1C(=O)CN2C(=O)CCC21 (stereo not drawn)	0%	0%				
O=C1CN2C(=O)CCCC2N1 (stereo not drawn)	27%	27%	0%		0%	
NC(=O)CN1CC(O)CC1=O (stereo not drawn) [OXIRACETAM]	53%	12%	27%			Reversal (Rattus norvegicus [5]): 69%
O=C1NC2CCC(=O)N2[C@@H]1Cc1ccccc1 (stereo partly drawn)	0%	19%		42%		Reversal (Rattus norvegicus [4]): 15%
CC1C(=O)NC2(C)CCC(=O)N12 (stereo in doubt; 18 (S))						Reversal (Rattus norvegicus [3]; 10 mg/kg): 26%; Reversal (Rattus norvegicus [1]; 10 mg/kg): 44%; Reversal (Rattus norvegicus [5]): 37%; Reversal (Rattus norvegicus [2]; 1 mg/kg): 65%; Reversal (Rattus norvegicus [6]; 0.3 mg/kg): 10%; Reversal (Rattus norvegicus [7]; 1 mg/kg): 21%
NC(=O)CNCc1ccccc1						pKB [16]: 7.2
O=C1CN2C(=O)CCCCC2N1 (stereo not drawn)	12%	22%				
CC(C)CC1C(=O)NC2CCC(=O)N21 (stereo not drawn)	0%	3%				
